Experimental findings from ChEMBL document CHEMBL4390658, “Rational design of allosteric modulators of the aromatase enzyme: An unprecedented therapeutic strategy to fight breast cancer” (Eur J Med Chem, 2019) are described below.

For series [1], the target named is T1, Aromatase (Homo sapiens, UniProt P11511).
T1 sequence (P11511 whole entry): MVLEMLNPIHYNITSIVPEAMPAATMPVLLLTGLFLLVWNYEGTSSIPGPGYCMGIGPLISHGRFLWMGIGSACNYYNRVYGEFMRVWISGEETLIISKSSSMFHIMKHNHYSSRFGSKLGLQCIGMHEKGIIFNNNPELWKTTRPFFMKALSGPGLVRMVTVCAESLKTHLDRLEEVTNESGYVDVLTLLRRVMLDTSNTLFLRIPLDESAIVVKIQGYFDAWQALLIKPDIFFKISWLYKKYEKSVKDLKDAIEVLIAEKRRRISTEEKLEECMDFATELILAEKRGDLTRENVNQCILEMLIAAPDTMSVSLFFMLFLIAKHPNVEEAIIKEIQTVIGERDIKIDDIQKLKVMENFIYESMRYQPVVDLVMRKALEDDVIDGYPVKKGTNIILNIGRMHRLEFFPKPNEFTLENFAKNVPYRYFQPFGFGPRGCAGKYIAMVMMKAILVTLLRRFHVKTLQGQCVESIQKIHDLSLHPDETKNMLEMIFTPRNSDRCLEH
Nature of the series: Inhibition of recombinant human aromatase at 100 uM preincubated for 10 mins followed by substrate and beta-NADP+ addition and measured for 60 mins by fluorescence method. The following applies: 1 h. The procedure, abridged: (§1)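 Single-concentration screen of recombinant human aromatase with an NADPH-generating system, at 100 and 200 µM inhibitor, DMSO ≤0.25% (v/v) final. Mix preincubated 10 min at 37°C, then fluorogenic substrate plus β-NADP+ added. Fluorescence read at 488/527 nm over 60 min. % inhibition taken from the RFU ratio of control to test, in triplicate.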

Series [2] relates to MDA-MB-231. Nature of the series: Growth inhibition of human MDA-MB-231 cells incubated for 72 hrs by cell counting based method. It is filed as functional. The following applies: MDA-MB-231, 72 h. The procedure, abridged:
(§2)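 MCF-7 (ER+) and MDA-MB-231 (ER−) cells from ATCC, seeded at 50000 cells/well in triplicate. After 24 h, exposed for 72 h to graded concentrations, up to 200 µM. Cells trypsinized and counted electronically. Means of three independent experiments, each in triplicate, used for dose-response curves and GI50.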

Series [3] concerns the target T1, Aromatase. Description: Mixed type inhibition of recombinant human aromatase assessed as Vmax preincubated for 10 min followed by different substrate concentration and beta-NADP+ addition measured for 60 mins by fluorescence method based Michaelis-menten analysis (reference value: 93.3 +/- 1.3 /ms). The following applies: 1 h.
Series [4] concerns MCF7. Nature of the series: Growth inhibition of human MCF7 cells incubated for 72 hrs by cell counting based method. It is filed as functional. The settings on record: MCF7, 72 h. Summed up: as §2
The target in series [5] is T1, Aromatase. Description: Inhibition of recombinant human aromatase at 200 uM preincubated for 10 mins followed by substrate and beta-NADP+ addition and measured for 60 mins by fluorescence method. The following applies: 1 h. The procedure, abridged: as §1
The target in series [6] is T1, Aromatase. Nature of the series: Inhibition of recombinant human aromatase preincubated for 10 mins followed by substrate and beta-NADP+ addition and measured for 60 mins by fluorescence method.
Series [7] deals with T1, Aromatase. Nature of the series: Mixed type inhibition of recombinant human aromatase assessed as substrate Vmax preincubated for 10 mins followed by different substrate concentration and beta-NADP+ addition and measured for 60 mins by fluorescence method based Cornish-Bowden direct linear analysis (reference value: 91.5 /ms). The following applies: 1 h.
Series [8] concerns the target T1, Aromatase. Description: Inhibition of recombinant human aromatase at 1 uM preincubated for 10 mins followed by substrate and beta-NADP+ addition and measured for 60 mins by fluorescence method. The following applies: 1 h, read-out: INH.

In general, GI50 refers to the concentration giving 50% growth inhibition. A lower GI50 goes with more potent growth inhibition. Usually IC50 stands for the concentration needed to halve the response being measured.

As to `O=C(CCc1ccc(O)c(Cl)c1)NCc1csc(=O)[nH]1`, the inhibition at 100 µM in series [1] is 53%. The values for the concentration for 50% growth inhibition (GI50) in series [2] and in series [4] were > 200 µM and 66.4 µM, respectively. Moreover, the Vmax in series [3] turned out to be 85.2 U/ms; in series [7], 78.7 U/ms. For the same compound, the inhibition at 200 µM in series [5] was 69%. The concentration for half-maximal inhibition (IC50) in series [6] came out at 21.7 µM.

With `Nc1nc(O)cc(NC(=S)Nc2ccc(C(=O)O)cc2)n1`, in series [1], the inhibition at 100 µM amounted to 8%. In addition, in series [5], the inhibition at 200 µM amounted to 8%.

Consider `O=C(C=Cc1ccc(O)c(O)c1)NCC(=O)NC(Cc1ccccc1)C(=O)O` (configuration not stated), for which the inhibition at 100 µM in series [1] was found to be 10%. Also, the inhibition at 200 µM in series [5] was found to be 13%.

As to `O=C1c2c(O)cc(O)cc2O[C@H](c2ccc(O)c(O)c2)[C@H]1O` [(+)-TAXIFOLIN], the inhibition at 100 µM in series [1] was 46%. In series [5], the inhibition at 200 µM was 56%.

`Cc1ccc(C(c2ccc(C)c(C)c2)C(O)C(O)C(O)C(O)CO)cc1C` (configuration not stated): the inhibition at 100 µM in series [1] worked out at 5%. Besides, the inhibition at 200 µM in series [5] is 8%.

As to `NC(CCC(=O)O)C(=O)NC(Cc1c[nH]c2ccccc12)C(=O)O` (configuration not stated), in series [1], the inhibition at 100 µM was found to be 4%. Further, the inhibition at 200 µM in series [5] came to 3%.

In the case of `CC/C(=C(\c1ccc(O)cc1)c1ccc(OCCNC)cc1)c1ccccc1` [ENDOXIFEN], the inhibition at 100 µM in series [1] came out at 11%. For the same compound, the inhibition at 200 µM in series [5] is 58%. Besides, the half-inhibitory concentration (IC50) in series [6] is 6.1 µM.

With `N#Cc1ccc(C(c2ccc(C#N)cc2)n2cncn2)cc1` [LETROZOLE], the 50% growth inhibitory concentration (GI50) is > 10 µM in series [2] and 4.1 µM in series [4]. Further, in series [8], the inhibition at 1 µM worked out at 91%.

`CCSC(C(O)C(O)C(O)C(O)CO)n1cnc2c(S)ncnc21` (configuration not stated): the inhibition at 100 µM in series [1] came to 2%. Moreover, the inhibition at 200 µM in series [5] was 12%.

With `O=C(NCc1cc[nH]c(=O)c1)c1ccc(COCC(F)(F)F)cc1`, the inhibition at 100 µM in series [1] turned out to be 3%. The inhibition at 200 µM in series [5] is 3%.

For the compound `COc1ccc([C@@H](O)CNC(=O)N[C@@H]2CCCCNC2=O)cc1`, the inhibition at 100 µM in series [1] is 4%. Besides, the inhibition at 200 µM in series [5] turned out to be 19%.

With `CC[C@H](Nc1cc(C)nc(Nc2cccc(O)c2)n1)c1nccs1`, the inhibition at 100 µM in series [1] amounted to 79%. The 50% growth inhibitory concentration (GI50) stood at 58 µM in series [2] and 21.3 µM in series [4]. The Vmax in series [3] was 19.3 U/ms; in series [7], 15.1 U/ms. For the same compound, the inhibition at 200 µM in series [5] was 88%. The half-inhibitory concentration (IC50) in series [6] turned out to be 5.1 µM.

As for `C[C@@H](NC(=O)c1ccc(=O)[nH]c1)c1ccc2[nH]c(=O)[nH]c2c1`, in series [1], the inhibition at 100 µM turned out to be 27%. In addition, the inhibition at 200 µM in series [5] was found to be 41%.

Consider `O=c1cc(CO)oc([C@H](Nc2ccccn2)c2ccccc2O)c1O`, for which the inhibition at 100 µM in series [1] amounted to 0%. Besides, the inhibition at 200 µM in series [5] worked out at 3%.

With `COC(=O)c1ccc(NCC2=CC(=O)c3ccccc3C2=O)cc1`, the inhibition at 100 µM in series [1] was 86%. The GI50 worked out at 16.2 µM in series [2] and 22.1 µM in series [4]. Besides, the Vmax in series [3] is reported as 79.3 U/ms; in series [7] it was 60.6 U/ms. Moreover, in series [5], the inhibition at 200 µM was 97%. For the same compound, the IC50 in series [6] came out at 95.3 µM.

As for `N[C@@H]1CCN(Cc2cc(O)c3cc(F)ccc3n2)C[C@H]1O`, the inhibition at 100 µM in series [1] was determined as 39%. Also, the concentration for 50% growth inhibition (GI50) in series [2] and in series [4] was > 200 µM in each case. The Vmax in series [3] was 64.6 U/ms; in series [7] it was 50.7 U/ms. Besides, the inhibition at 200 µM in series [5] came to 62%. Moreover, in series [6], the IC50 is 20.9 µM.

For `OCC(O)C(O)C(O)C(c1ccc(Cl)cc1)c1ccc(Cl)cc1` (configuration not stated), the inhibition at 100 µM in series [1] stood at 11%. For the same compound, the inhibition at 200 µM in series [5] was 10%.

For `O=C1c2c(O)ccc(O)c2C(=O)c2c(NCCCO)ccc(NCCCO)c21`, the inhibition at 100 µM in series [1] was 83%. Besides, the GI50 in series [2] was determined as 6.8 µM; in series [4], 17.9 µM. Also, the values for the Vmax in series [3] and in series [7] were 21.5 U/ms and 16.2 U/ms, respectively. Further, in series [5], the inhibition at 200 µM was 92%. In addition, the concentration for half-maximal inhibition (IC50) in series [6] was 11 µM.

As for `CC[C@H](CO)N(Cc1ccccn1)C(=O)c1ccc(=O)[nH]c1`, the inhibition at 100 µM in series [1] was 2%. Besides, the inhibition at 200 µM in series [5] turned out to be 6%.

Take `CC(C)(C)NCC(O)COc1cccc2c1C[C@H](O)[C@H](O)C2` (some centres not stated) [NADOLOL]: the inhibition at 100 µM in series [1] was found to be 0%. Moreover, the inhibition at 200 µM in series [5] is 0%.
